We go through 23 molecules from ChEMBL document CHEMBL3576832, “First Crystal Structures of Mycobacterium tuberculosis 6-Oxopurine Phosphoribosyltransferase: Complexes with GMP and Pyrophosphate and with Acyclic Nucleoside Phosphonates Whose Prodrugs Have Antituberculosis Activity” (J Med Chem, 2015).

SMILES strings stand for the structures.

Series [1] in a line: Selectivity index, ratio of CC50 for human A549 cells to MIC50 for Mycobacterium tuberculosis H37Rv […]. In kind it is functional. The essentials: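 Selectivity index computed as CC50 in A549 cells divided by MIC50 against H37Rv.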
Series [2] relates to Mycobacterium tuberculosis. Put plainly: Antimycobacterial activity against Mycobacterium tuberculosis H37Rv […] assessed as inhibition of microbial growth incubated for 5 days by resazurin reduction microplate assay. In kind it is functional. The note with it: 120 h. The procedure, abridged:
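H37Rv grown in 7H9 with OADC, 0.5% glycerol, 0.02% tyloxapol at 37 °C to mid-exponential phase (OD600 0.4−0.8), diluted to OD600 0.001 (~2 × 10^4 CFU/mL) in 7H9S with 0.5% DMSO; serially diluted compounds; 5 days at 37 °C, then resazurin plus Tween 80; fluorescence (ex 530/em 580 nm) read 30 h later; MIC50 from signal relative to no-inhibitor minus no-bacteria controls.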

For series [3], the target named is T1, Hypoxanthine-guanine phosphoribosyltransferase (Homo sapiens, UniProt P00492).
T1 sequence (P00492 whole entry): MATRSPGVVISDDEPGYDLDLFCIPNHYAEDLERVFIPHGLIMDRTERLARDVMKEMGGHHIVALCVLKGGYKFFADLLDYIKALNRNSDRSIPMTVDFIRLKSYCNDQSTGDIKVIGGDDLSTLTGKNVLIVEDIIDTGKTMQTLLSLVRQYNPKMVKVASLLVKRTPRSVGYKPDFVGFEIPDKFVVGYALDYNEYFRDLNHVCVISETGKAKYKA
Put plainly: Inhibition of human HGPRT.

A short description of series [4]: Inhibition of N-terminal hexa-histidine tagged Mycobacterium tuberculosis HGPRT expressed in Escherichia coli BL-21(DE3) using PRib-PP substrate and guanine.
Series [5] can be described thus: Cytotoxicity against human A549 cells assessed as inhibition of cell proliferation incubated for 4 days by Coulter counter based assay. The procedure, abridged: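 A549 cells seeded at 7500 per well; serially diluted compounds added 24 h later; 4 days at 37 °C; cells trypsinized and counted by Coulter Counter; CC50 (50% proliferation vs untreated) obtained by extrapolation; mean ± SEM of two or three independent tests.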

The subject of series [6] is Mycobacterium tuberculosis. The experiment in a line: Potency index, ratio of Ki for GMP to Ki for compound against N-terminal hexa-histidine tagged Mycobacterium tuberculosis HGPRT expressed in Escherichia coli BL-21(DE3) using PRib-PP substrate and guanine.
Series [7] can be described thus: Inhibition of Escherichia coli HGPRT.
A short description of series [8]: Inhibition of Mycobacterium tuberculosis HGPRT.
The nature of series [9]: Selectivity index, ratio of Ki for human HGPRT to Ki for N-terminal hexa-histidine tagged Mycobacterium tuberculosis HGPRT.

As for `CCOC(=O)[C@H](Cc1ccccc1)NP(=O)(COCC(COCP(=O)(N[C@@H](Cc1ccccc1)C(=O)OCC)N[C@@H](Cc1ccccc1)C(=O)OCC)Cn1cnc2c(=O)[nH]c(N)nc21)N[C@@H](Cc1ccccc1)C(=O)OCC`, the “Selectivity Index” value in series [1] was more than 27. In series [2], the MIC50 (as a rule, the lowest concentration that inhibits either 50% of growth or 50% of the strains tested, depending on the study) turned out to be 11 µM.

With `O=c1[nH]cnc2c1ncn2CCN(CCN(CCP(=O)(O)O)CCP(=O)(O)O)CCP(=O)(O)O`, the Ki (as a rule, a dissociation constant, usually derived from enzyme kinetics or from competition with a known ligand) came to 0.01 µM in series [3] and 1.13 µM in [4].

Turning to `O=c1[nH]cnc2c1ncn2CC(COCCP(=O)(O)O)OCCP(=O)(O)O` (stereo not drawn), the inhibitory constant (Ki) in series [3] is 4 µM; in series [4] it was more than 50 µM.

Turning to `CCOC(=O)[C@H](Cc1ccccc1)NP(=O)(CCN(CCO)CCN(CCn1cnc2c(=O)[nH]c(N)nc21)CCP(=O)(N[C@@H](Cc1ccccc1)C(=O)OCC)N[C@@H](Cc1ccccc1)C(=O)OCC)N[C@@H](Cc1ccccc1)C(=O)OCC`, the CC50 (as a rule, the concentration at which the toxic effect on the cells reaches its halfway point) at 96 h in [5] was 193 µM. Besides, the “Selectivity Index” value in series [1] is on record as more than 43. Further, the MIC50 in [2] stood at 4.5 µM.

Turning to `CCOC(=O)[C@H](Cc1ccccc1)NP(=O)(CCOCC(Cn1cnc2c(=O)[nH]cnc21)OCCP(=O)(N[C@@H](Cc1ccccc1)C(=O)OCC)N[C@@H](Cc1ccccc1)C(=O)OCC)N[C@@H](Cc1ccccc1)C(=O)OCC` (stereo partly drawn), the CC50 at 96 h in series [5] came to 90 µM. Besides, in series [1], the “Selectivity Index” value was more than 6. The MIC50 in series [2] was 15 µM.

As for `O=c1[nH]cnc2c1ncn2CCN(CCOCCP(=O)(O)O)CCP(=O)(O)O`, the Ki in series [4] is more than 50 µM.

On to `O=c1[nH]cnc2c1ncn2CCN(CCN(CCO)CCP(=O)(O)O)CCP(=O)(O)O`, for which the results for the Ki in series [3] and in series [4] were 0.5 µM and 22.5 µM, respectively.

Turning to `CCOC(=O)[C@H](Cc1ccccc1)NP(=O)(CCN(CCO)CCN(CCn1cnc2c(=O)[nH]cnc21)CCP(=O)(N[C@@H](Cc1ccccc1)C(=O)OCC)N[C@@H](Cc1ccccc1)C(=O)OCC)N[C@@H](Cc1ccccc1)C(=O)OCC`, the CC50 at 96 h in series [5] was determined as 156 µM. Also, the “Selectivity Index” value in [1] is on record as more than 19.5. Also, the MIC50 in series [2] turned out to be 8 µM.

As to `Nc1nc2c(ncn2CCN(CCN(CCO)CCP(=O)(O)O)CCP(=O)(O)O)c(=O)[nH]1`, the inhibition constant Ki in [3] came to 0.03 µM; in series [4] it was 1.6 µM.

In the case of `Nc1nc2c(ncn2CC(COCP(=O)(O)O)COCP(=O)(O)O)c(=O)[nH]1`, the Ratio Ki in [6] was found to be 28. In [4], the inhibition constant (Ki) turned out to be 0.77 µM.

`Nc1nc2c(ncn2CC(COCCP(=O)(O)O)OCCP(=O)(O)O)c(=O)[nH]1` (stereo not drawn): the Ratio Ki in series [6] was 28. In [4], the Ki amounted to 0.69 µM.

For `Nc1nc2c(ncn2[C@@H]2O[C@H](COP(=O)(O)O)[C@@H](O)[C@H]2O)c(=O)[nH]1`, the Ki in [7] stood at 526 µM; in series [8], 20 µM.

For `CCOC(=O)[C@H](Cc1ccccc1)NP(=O)(CCN(CCN(CCP(=O)(N[C@@H](Cc1ccccc1)C(=O)OCC)N[C@@H](Cc1ccccc1)C(=O)OCC)CCP(=O)(N[C@@H](Cc1ccccc1)C(=O)OCC)N[C@@H](Cc1ccccc1)C(=O)OCC)CCn1cnc2c(=O)[nH]c(N)nc21)N[C@@H](Cc1ccccc1)C(=O)OCC`, the half-maximal cytotoxic concentration (CC50) at 96 h in series [5] is more than 300 µM. In addition, the “Selectivity Index” value in series [1] is recorded as more than 67. Also, the MIC50 in series [2] was found to be 4.5 µM.

Consider `Nc1nc2c(ncn2CCN(CCN(CCP(=O)(O)O)CCP(=O)(O)O)CCP(=O)(O)O)c(=O)[nH]1`, for which the Ki in series [3] was determined as 0.03 µM; in series [4] it was 1.6 µM.

`O=c1[nH]cnc2c1ncn2CCOCCP(=O)(O)O` yielded a Ki in series [4] of 18 µM.

Consider `Nc1nc2c(ncn2CCN(CCOCCP(=O)(O)O)CCP(=O)(O)O)c(=O)[nH]1`, for which the Ki in series [4] amounted to 1.4 µM.

In series [4], `O=c1[nH]cnc2c1ncn2CC(COCP(=O)(O)O)COCP(=O)(O)O` registered a Ki of 7.7 µM.

With `O=c1[nH]cnc2c1ncn2CCN(CCN(CCCO)CCP(=O)(O)O)CCP(=O)(O)O`, in [9], the Ratio Ki amounted to 14. The inhibition constant Ki in series [3] came to 1.64 µM; in series [4], 22.7 µM.

In the case of `Nc1nc2c(ncn2CCOCCP(=O)(O)O)c(=O)[nH]1`, in [4], the Ki came out at 1.76 µM.

For `CCOC(=O)[C@H](Cc1ccccc1)NP(=O)(COCC(COCP(=O)(N[C@@H](Cc1ccccc1)C(=O)OCC)N[C@@H](Cc1ccccc1)C(=O)OCC)Cn1cnc2c(=O)[nH]cnc21)N[C@@H](Cc1ccccc1)C(=O)OCC`, the “Selectivity Index” value in series [1] was more than 13. In addition, the MIC50 in series [2] was 7.5 µM.

Turning to `CCOC(=O)[C@H](Cc1ccccc1)NP(=O)(CCOCC(Cn1cnc2c(=O)[nH]c(N)nc21)OCCP(=O)(N[C@@H](Cc1ccccc1)C(=O)OCC)N[C@@H](Cc1ccccc1)C(=O)OCC)N[C@@H](Cc1ccccc1)C(=O)OCC` (stereo partly drawn), the “Selectivity Index” value in [1] was more than 11. The MIC50 in [2] was determined as 9 µM.

As to `Nc1nc2c(ncn2CCN(CCN(CCCO)CCP(=O)(O)O)CCP(=O)(O)O)c(=O)[nH]1`, the Ratio Ki in series [9] stood at 400. For the same molecule, the values for the Ki in series [3] and in series [4] were 0.04 µM and 15.9 µM, respectively.

For `CCOC(=O)[C@H](Cc1ccccc1)NP(=O)(CCN(CCN(CCP(=O)(N[C@@H](Cc1ccccc1)C(=O)OCC)N[C@@H](Cc1ccccc1)C(=O)OCC)CCP(=O)(N[C@@H](Cc1ccccc1)C(=O)OCC)N[C@@H](Cc1ccccc1)C(=O)OCC)CCn1cnc2c(=O)[nH]cnc21)N[C@@H](Cc1ccccc1)C(=O)OCC`, the CC50 at 96 h in series [5] was 28 µM. For the same molecule, in [1], the “Selectivity Index” value is more than 6. Moreover, the MIC50 in series [2] was 4.5 µM.
